Test results reported in ChEMBL document CHEMBL1828538, “Synthesis and pharmacological evaluation of indole-based sigma receptor ligands” (Eur J Med Chem, 2011).
Active and inactive are the calls of the source.

Tests used:
[1] = Displacement of radioligand from adrenergic alpha2 receptor assessed as 50% receptor inhibition at 10^-5 M
Procedure, shortened: (§1)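 Part of a contracted (NovaScreen) panel of 64 radioligand/enzyme assays, with the test compound run at 10⁻⁵ M and 10⁻⁷ M. Each assay was scored by whether radioligand displacement exceeded 50% at each concentration.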

[2] = biological target: Cannabinoid receptor 1 (Homo sapiens) (UniProt P21554); assay: Displacement of radioligand from cannabinoid CB1 receptor assessed as 50% receptor inhibition at 10^-5 M; procedure, shortened: as §1
Cannabinoid receptor 1 (Homo sapiens), sequence (P21554 whole entry): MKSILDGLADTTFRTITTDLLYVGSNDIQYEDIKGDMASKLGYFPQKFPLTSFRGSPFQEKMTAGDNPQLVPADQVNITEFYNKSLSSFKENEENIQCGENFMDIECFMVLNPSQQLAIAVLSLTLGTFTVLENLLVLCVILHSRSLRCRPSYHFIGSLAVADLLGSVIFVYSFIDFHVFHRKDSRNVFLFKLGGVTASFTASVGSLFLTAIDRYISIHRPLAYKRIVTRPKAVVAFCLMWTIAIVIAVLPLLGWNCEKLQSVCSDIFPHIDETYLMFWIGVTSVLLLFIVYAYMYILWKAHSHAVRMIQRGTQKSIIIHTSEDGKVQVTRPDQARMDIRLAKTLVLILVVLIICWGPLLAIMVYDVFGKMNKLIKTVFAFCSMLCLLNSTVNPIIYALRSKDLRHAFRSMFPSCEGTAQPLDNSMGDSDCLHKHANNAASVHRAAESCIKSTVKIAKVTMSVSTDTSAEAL

[3] = biological target: Cannabinoid receptor 2 (Homo sapiens) (UniProt P34972); assay: Displacement of radioligand from cannabinoid CB2 receptor assessed as 50% receptor inhibition at 10^-5 M; procedure, shortened: as §1
Cannabinoid receptor 2 (Homo sapiens), sequence (P34972 whole entry): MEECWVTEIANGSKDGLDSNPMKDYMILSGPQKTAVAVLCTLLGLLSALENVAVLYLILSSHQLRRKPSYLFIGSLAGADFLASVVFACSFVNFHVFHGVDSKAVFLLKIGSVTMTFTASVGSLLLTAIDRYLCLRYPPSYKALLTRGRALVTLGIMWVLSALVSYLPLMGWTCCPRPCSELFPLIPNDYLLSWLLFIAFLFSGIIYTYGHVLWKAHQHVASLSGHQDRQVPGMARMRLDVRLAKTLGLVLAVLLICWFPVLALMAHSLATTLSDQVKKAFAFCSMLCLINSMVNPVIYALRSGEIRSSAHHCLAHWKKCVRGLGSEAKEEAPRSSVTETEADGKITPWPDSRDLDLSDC

[4] = Displacement of radioligand from dopamine D4.2 receptor assessed as 50% receptor inhibition at 10^-5 M; procedure, shortened: as §1
[5] = biological target: Histamine H1 receptor (Homo sapiens) (UniProt P35367); assay: Displacement of radioligand from histamine H1 receptor assessed as 50% receptor inhibition at 10^-5 M; procedure, shortened: as §1
Histamine H1 receptor (Homo sapiens), sequence (P35367 whole entry): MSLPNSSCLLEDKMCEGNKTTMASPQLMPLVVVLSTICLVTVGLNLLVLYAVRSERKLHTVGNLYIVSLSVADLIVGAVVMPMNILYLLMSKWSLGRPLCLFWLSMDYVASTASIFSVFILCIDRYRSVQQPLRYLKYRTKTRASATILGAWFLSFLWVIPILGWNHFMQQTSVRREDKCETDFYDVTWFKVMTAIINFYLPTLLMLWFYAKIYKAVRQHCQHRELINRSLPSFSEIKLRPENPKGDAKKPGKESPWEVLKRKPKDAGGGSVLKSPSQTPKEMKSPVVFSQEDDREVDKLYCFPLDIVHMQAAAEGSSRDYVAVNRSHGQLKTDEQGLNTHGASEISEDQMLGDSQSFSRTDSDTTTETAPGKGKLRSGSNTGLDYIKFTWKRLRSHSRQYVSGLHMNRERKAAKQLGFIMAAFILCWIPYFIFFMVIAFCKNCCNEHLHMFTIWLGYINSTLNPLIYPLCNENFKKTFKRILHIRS

[6] = biological target: T1, Muscarinic acetylcholine receptor M1 (Homo sapiens) (UniProt P11229); assay: Displacement of radioligand from muscarinic M1 receptor assessed as 50% receptor inhibition at 10^-5 M; procedure, shortened: as §1
T1 sequence (whole entry): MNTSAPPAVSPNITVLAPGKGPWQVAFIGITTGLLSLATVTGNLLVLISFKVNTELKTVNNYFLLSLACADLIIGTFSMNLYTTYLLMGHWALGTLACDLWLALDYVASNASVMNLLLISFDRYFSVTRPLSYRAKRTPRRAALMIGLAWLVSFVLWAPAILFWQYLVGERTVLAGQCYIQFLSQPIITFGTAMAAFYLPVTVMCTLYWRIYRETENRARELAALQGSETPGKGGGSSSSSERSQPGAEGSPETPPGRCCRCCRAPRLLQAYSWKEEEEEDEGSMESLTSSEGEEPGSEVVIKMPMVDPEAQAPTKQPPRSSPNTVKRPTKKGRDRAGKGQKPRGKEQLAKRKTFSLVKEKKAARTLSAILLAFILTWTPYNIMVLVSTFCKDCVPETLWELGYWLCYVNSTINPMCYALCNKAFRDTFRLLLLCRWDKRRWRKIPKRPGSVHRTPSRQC

[7] = biological target: Mu-type opioid receptor (Homo sapiens) (UniProt P35372); assay: Displacement of radioligand from opioid mu receptor assessed as 50% receptor inhibition at 10^-5 M; procedure, shortened: as §1
Mu-type opioid receptor (Homo sapiens), sequence (P35372 whole entry): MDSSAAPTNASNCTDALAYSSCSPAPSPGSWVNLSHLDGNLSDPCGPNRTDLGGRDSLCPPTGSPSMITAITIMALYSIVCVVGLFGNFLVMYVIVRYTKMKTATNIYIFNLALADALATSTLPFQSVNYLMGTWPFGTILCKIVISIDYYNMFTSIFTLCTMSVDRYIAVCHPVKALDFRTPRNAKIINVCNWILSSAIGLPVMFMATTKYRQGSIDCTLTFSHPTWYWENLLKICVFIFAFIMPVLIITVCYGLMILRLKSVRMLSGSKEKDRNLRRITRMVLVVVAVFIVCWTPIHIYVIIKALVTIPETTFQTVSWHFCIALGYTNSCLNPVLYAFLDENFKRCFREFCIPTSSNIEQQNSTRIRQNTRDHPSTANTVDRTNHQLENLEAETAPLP

[8] = Displacement of radioligand from BZT-sensitive L-type calcium channel assessed as 50% receptor inhibition at 10^-5 M; procedure, shortened: as §1
[9] = Displacement of radioligand from sodium channel site 2 assessed as 50% receptor inhibition at 10^-5 M; procedure, shortened: as §1
[10] = biological target: T2, Substance-K receptor (Homo sapiens) (UniProt P21452); assay: Displacement of radioligand from neurokinin NK2 receptor assessed as 50% receptor inhibition at 10^-5 M; procedure, shortened: as §1
T2 sequence (whole entry): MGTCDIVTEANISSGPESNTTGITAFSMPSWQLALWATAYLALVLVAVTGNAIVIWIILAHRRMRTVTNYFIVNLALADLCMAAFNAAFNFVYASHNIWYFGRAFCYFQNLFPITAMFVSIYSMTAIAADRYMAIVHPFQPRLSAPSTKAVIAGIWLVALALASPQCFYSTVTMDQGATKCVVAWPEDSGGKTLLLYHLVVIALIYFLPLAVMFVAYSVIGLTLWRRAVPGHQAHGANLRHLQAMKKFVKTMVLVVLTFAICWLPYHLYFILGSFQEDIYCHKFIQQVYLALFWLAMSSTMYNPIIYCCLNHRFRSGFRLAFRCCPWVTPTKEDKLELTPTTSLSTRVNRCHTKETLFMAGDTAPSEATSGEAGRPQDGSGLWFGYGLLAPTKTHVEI

[11] = biological target: Sodium-dependent serotonin transporter (Homo sapiens, UniProt P31645); assay: Displacement of [125I]RTI-55 from human SERT expressed in HEK293 cells; assay type: cell-based
Sodium-dependent serotonin transporter, sequence (P31645 whole entry): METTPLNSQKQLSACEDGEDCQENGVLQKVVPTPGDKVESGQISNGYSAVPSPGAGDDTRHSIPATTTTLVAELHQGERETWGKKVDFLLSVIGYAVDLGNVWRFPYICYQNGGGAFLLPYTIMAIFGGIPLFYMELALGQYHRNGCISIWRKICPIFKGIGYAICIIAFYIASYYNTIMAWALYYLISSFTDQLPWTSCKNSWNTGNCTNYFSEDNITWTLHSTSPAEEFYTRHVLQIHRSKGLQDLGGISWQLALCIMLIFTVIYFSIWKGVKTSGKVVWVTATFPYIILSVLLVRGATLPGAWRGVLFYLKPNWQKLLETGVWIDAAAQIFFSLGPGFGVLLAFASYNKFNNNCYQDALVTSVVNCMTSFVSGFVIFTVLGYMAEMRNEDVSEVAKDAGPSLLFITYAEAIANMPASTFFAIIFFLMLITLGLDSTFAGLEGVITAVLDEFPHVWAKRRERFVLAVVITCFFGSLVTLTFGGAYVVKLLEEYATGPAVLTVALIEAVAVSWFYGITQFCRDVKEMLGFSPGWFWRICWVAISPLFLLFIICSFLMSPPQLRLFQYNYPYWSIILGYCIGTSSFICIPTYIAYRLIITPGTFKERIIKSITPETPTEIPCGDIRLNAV

[12] = biological target: Sodium-dependent noradrenaline transporter (Homo sapiens, UniProt P23975); assay: Displacement of [125I]RTI-55 from human NET expressed in HEK293 cells; assay type: cell-based
Sodium-dependent noradrenaline transporter, sequence (P23975 whole entry): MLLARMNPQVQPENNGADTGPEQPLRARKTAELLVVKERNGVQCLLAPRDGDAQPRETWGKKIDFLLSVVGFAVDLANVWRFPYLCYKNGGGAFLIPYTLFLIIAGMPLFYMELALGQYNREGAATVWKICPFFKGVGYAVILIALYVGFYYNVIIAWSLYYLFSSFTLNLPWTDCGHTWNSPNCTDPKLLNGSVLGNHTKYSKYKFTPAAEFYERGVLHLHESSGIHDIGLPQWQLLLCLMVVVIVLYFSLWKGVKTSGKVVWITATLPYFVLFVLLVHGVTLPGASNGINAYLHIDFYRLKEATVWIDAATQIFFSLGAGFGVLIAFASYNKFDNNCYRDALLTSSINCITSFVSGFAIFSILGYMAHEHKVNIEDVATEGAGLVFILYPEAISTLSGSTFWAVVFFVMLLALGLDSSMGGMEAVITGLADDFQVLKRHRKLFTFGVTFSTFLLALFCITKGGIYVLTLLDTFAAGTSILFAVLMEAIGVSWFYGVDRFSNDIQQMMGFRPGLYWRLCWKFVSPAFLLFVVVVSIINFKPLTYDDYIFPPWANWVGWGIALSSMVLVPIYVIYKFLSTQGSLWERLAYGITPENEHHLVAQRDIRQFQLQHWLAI
Procedure, shortened: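 Nonspecific binding was defined with 5 μM mazindol. Ki was determined under standard conditions and reported as mean ± SEM of replicate assays. A value >10000 nM means less than 30% radioligand displacement at that concentration.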

D(2) dopamine receptor = D(2) dopamine receptor (Homo sapiens, UniProt P14416); assay: Displacement of [3H]YM-09151-2 from human D2 receptor expressed in CHO cells; assay type: cell-based
D(2) dopamine receptor, sequence (P14416 whole entry): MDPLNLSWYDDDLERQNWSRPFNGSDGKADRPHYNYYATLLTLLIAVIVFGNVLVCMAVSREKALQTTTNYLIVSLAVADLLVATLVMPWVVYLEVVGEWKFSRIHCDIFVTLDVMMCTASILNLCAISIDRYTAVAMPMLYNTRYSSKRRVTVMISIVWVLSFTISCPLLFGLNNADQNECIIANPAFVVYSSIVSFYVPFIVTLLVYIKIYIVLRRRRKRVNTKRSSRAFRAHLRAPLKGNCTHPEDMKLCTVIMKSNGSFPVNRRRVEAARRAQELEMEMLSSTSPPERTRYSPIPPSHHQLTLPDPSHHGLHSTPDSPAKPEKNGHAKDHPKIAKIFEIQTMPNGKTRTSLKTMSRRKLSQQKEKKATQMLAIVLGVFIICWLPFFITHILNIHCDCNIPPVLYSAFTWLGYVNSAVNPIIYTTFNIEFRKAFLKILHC
Procedure, shortened: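 CHOp-D2 or CHOp-D3 cells were labelled with 0.2–0.5 nM [3H]YM-09151-2, and nonspecific binding was set with 1 μM chlorpromazine. Ki was from standard competition conditions, as mean ± SEM of replicate assays.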

[13] = biological target: 5-hydroxytryptamine receptor 2A (Homo sapiens, UniProt P28223); assay: Displacement of […] from human 5HT2A receptor expressed in HEK cells; assay type: cell-based, HEK293
5-hydroxytryptamine receptor 2A, sequence (P28223 whole entry): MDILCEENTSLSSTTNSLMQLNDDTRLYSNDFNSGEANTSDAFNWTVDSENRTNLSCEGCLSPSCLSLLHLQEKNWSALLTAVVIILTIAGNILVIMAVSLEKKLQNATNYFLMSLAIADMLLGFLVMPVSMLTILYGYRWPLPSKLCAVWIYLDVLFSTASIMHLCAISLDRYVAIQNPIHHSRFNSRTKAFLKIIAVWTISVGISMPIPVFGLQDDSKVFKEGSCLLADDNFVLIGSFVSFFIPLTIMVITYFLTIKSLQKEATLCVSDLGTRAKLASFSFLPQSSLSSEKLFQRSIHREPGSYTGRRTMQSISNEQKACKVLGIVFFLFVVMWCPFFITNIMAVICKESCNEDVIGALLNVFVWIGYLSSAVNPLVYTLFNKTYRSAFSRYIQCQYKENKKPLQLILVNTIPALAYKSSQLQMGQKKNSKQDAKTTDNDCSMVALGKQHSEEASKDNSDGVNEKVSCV

[14] = Displacement of radioligand from adrenergic alpha1 receptor assessed as 50% receptor inhibition at 10^-7 M; procedure, shortened: as §1
[15] = Displacement of radioligand from adrenergic alpha2 receptor assessed as 50% receptor inhibition at 10^-7 M; procedure, shortened: as §1
[16] = biological target: Cannabinoid receptor 1 (Homo sapiens) (UniProt P21554); assay: Displacement of radioligand from cannabinoid CB1 receptor assessed as 50% receptor inhibition at 10^-7 M; procedure, shortened: as §1
[17] = biological target: Cannabinoid receptor 2 (Homo sapiens) (UniProt P34972); assay: Displacement of radioligand from cannabinoid CB2 receptor assessed as 50% receptor inhibition at 10^-7 M; procedure, shortened: as §1
[18] = biological target: Histamine H1 receptor (Homo sapiens) (UniProt P35367); assay: Displacement of radioligand from histamine H1 receptor assessed as 50% receptor inhibition at 10^-7 M; procedure, shortened: as §1
[19] = biological target: Mu-type opioid receptor (Homo sapiens) (UniProt P35372); assay: Displacement of radioligand from opioid mu receptor assessed as 50% receptor inhibition at 10^-7 M; procedure, shortened: as §1
[20] = Displacement of radioligand from BZT-sensitive L-type calcium channel assessed as 50% receptor inhibition at 10^-7 M; procedure, shortened: as §1
[21] = Displacement of radioligand from sodium channel site 2 assessed as 50% receptor inhibition at 10^-7 M; procedure, shortened: as §1
[22] = biological target: T2, Substance-K receptor (Homo sapiens); assay: Displacement of radioligand from neurokinin NK2 receptor assessed as 50% receptor inhibition at 10^-7 M; procedure, shortened: as §1
[23] = Displacement of radioligand from adrenergic alpha1 receptor assessed as 50% receptor inhibition at 10^-5 M; procedure, shortened: as §1

COc1cc2c(cc1OC)CN(CCCCn1cc(-c3ccc(F)cc3)c3ccccc31)CC2
295 nM: Ki [11]
1350 nM: Ki [12]
1270 nM: Ki [13]
inactive: inhibition [14] | inhibition [15] | inhibition [16] | inhibition [17] | inhibition [18] | inhibition [19] | inhibition [20] | inhibition [21] | inhibition [22]
870 nM: Ki (D(2) dopamine receptor)
active: inhibition [1] | inhibition [2] | inhibition [3] | inhibition [4] | inhibition [5] | inhibition [6] | inhibition [7] | inhibition [8] | inhibition [9] | inhibition [10] | inhibition [23]
